One may read the IC50 as the concentration that gives 50% inhibition. Read a low IC50 as greater potency in that assay. The Ki is a dissociation constant, usually derived from enzyme kinetics or from competition with a known ligand. Low readings indicate a stronger hold on the target, high ones a looser hold on the target.

Assay [1] deals with T1, Coagulation factor X (Homo sapiens, UniProt P00742). Briefly: In vitro inhibition of human Coagulation factor X.
For another assay, the target named is Plasminogen (Homo sapiens, UniProt P00747). In words: In vitro inhibition of human plasmin. In a few lines:
(§1)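 Purified human enzymes (plasmin, thrombin/factor IIa, trypsin) were each tested for inhibitor-dependent cleavage of a chromogenic substrate. IC50 is the concentration that blocks 50% of substrate cleavage.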

A further assay has as its target Prothrombin (Homo sapiens, UniProt P00734). Briefly: In vitro inhibition of human thrombin. Put shortly:
as §1

For a further assay, the target named is Serine protease 1 (Homo sapiens, UniProt P07477). Briefly: In vitro inhibition of human trypsin. Put shortly: as §1
Chain of Serine protease 1 (P07477 whole entry): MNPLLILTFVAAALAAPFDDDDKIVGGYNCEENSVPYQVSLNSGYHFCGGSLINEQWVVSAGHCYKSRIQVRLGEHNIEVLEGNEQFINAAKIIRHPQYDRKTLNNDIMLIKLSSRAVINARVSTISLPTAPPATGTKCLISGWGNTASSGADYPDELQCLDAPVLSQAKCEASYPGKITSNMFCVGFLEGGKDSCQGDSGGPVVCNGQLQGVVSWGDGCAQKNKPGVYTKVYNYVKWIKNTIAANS
Assay [2] in a line: Concentration required to inhibit the activation of human prothrombin in a preformed complex of factor Xa, factor IIa and phospholipid in vitro. Conditions: in the assay text read “factor Va” for “factor IIa”. In a few lines: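 The assembled prothrombinase complex was assayed with its natural substrate, prothrombin, to measure inhibition of prothrombin activation. IC50 is the concentration giving 50% inhibition.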

Assay [3] is described as follows: Ratio of inhibitory concentration of prothrombinase to that of human factor Xa was determined.
Assay [4] addresses T1, Coagulation factor X. Briefly: In vitro inhibitory activity against human Coagulation factor X.
Assay [5] addresses T1, Coagulation factor X. In words: Concentration required for classical fast inhibition of cleavage of the chromogenic substrate by human enzyme Coagulation factor X in vitro.
Assay [6] has as its target T1, Coagulation factor X. In words: Concentration required to inhibit the cleavage of the chromogenic substrate by human enzyme Coagulation factor X in vitro.

Chain of Plasminogen (P00747 97-580 limits assumed): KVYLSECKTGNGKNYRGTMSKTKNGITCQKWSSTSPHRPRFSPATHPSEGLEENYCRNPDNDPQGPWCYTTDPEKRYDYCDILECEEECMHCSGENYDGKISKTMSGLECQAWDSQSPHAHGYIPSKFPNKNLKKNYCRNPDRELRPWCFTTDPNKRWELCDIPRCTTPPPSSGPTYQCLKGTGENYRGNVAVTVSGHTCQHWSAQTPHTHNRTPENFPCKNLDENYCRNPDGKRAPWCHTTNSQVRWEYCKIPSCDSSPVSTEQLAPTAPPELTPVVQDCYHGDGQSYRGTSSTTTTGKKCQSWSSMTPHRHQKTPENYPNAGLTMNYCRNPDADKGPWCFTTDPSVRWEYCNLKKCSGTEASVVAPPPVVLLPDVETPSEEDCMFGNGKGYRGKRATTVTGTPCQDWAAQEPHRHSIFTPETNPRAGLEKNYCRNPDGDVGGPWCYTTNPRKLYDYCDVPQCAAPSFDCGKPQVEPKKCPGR
Chain of Plasminogen (P00747 581-810 limits assumed): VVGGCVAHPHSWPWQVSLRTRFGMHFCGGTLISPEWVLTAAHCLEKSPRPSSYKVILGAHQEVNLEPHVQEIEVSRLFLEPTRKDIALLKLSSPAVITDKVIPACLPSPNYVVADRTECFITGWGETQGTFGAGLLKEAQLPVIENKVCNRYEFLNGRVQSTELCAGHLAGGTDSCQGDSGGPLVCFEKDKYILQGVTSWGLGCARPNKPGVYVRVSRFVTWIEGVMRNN
T1 sequence (P00742 41-179 limits assumed): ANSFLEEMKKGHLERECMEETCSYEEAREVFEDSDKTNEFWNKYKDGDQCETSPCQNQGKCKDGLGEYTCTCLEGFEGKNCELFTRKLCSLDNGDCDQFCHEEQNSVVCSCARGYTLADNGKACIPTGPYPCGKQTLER
T1 sequence (P00742 235-488 limits assumed): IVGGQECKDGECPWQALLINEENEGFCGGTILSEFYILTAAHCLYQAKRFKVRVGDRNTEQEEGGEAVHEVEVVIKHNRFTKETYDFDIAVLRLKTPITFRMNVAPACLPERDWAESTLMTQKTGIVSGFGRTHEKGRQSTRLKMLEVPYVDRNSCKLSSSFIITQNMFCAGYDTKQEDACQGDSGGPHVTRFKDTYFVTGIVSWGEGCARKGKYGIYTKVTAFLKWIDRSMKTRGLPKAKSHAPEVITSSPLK

For the compound `COC(=O)c1ccccc1CS(=O)(=O)N[C@H](CC1CCCN(C(=N)N)C1)C(=O)NCC(=O)N[C@H]1CCCN(C(=N)N)C1O` (stereo in doubt; form 2), the IC50 against Coagulation factor X [1] was 1.08 nM; at Plasminogen, 894 nM; against Prothrombin, greater than 2500 nM; against Serine protease 1, 124 nM.
Regarding `N=C(N)NCCC[C@@H](NC(=O)OCc1ccccc1)C(=O)NCC(=O)N[C@H]1CCCN(C(=N)N)C1O` (stereo in doubt) [listing 1 of 2 here], the figures for the IC50 (against Coagulation factor X [1]; in assay [2]) were 0.9 nM and 3.4 nM, respectively.
`COC(=O)c1ccccc1CS(=O)(=O)N[C@H](CC1CCN(C(=N)N)CC1)C(=O)NCC(=O)N[C@H]1CCCN(C(=N)N)C1O` (some centres undefined): the 50% inhibitory concentration (IC50) was 0.94 nM on Coagulation factor X [1], 965 nM against Plasminogen, greater than 2500 nM against Prothrombin and 147 nM against Serine protease 1.
In the case of `N=C(N)N1CCC(C(NS(=O)(=O)Cc2ccccc2)C(=O)NCC(=O)N[C@H]2CCCN(C(=N)N)C2O)CC1` (some centres undefined), the 50% inhibitory concentration (IC50) against Coagulation factor X [1] was 1.1 nM; at Plasminogen, 678 nM; against Prothrombin, greater than 2500 nM; against Serine protease 1, 25 nM.
For the compound `N=C(N)NCCC[C@@H](NC(=O)OCc1ccccc1)C(=O)NCC(=O)N[C@H]1CCCN(C(=N)N)C1O` (single isomer, unassigned) [listing 1 of 2 here], the Ratio in [3] was 0.23.
On to `COC(=O)c1cccc(CS(=O)(=O)N[C@H](CC2CCN(C(=N)N)CC2)C(=O)NCC(=O)N[C@H]2CCCN(C(=N)N)C2O)c1` (some centres undefined), for which the IC50 at Coagulation factor X [1] is 2.2 nM; at Plasminogen, 387 nM; on Prothrombin, greater than 2500 nM; on Serine protease 1, 145 nM.
Consider `CCOC(=O)c1ccc(CCOC(=O)N[C@H](CC2CCN(C(=N)N)CC2)C(=O)NCC(=O)N[C@H]2CCCN(C(=N)N)C2O)cc1` (some centres undefined), for which affinity on Coagulation factor X [4] was put at a Ki of 16 nM. Besides, the IC50 was 1440 nM on Plasminogen, greater than 2500 nM against Prothrombin and 158 nM against Serine protease 1.
As for `N=C(N)NCCC[C@@H](NC(=O)OCc1ccccc1)C(=O)NCC(=O)N[C@H]1CCCN(C(=N)N)C1O` (stereo in doubt) [listing 2 of 2 here], the Ratio in assay [3] is 3.8.
In the case of `N=C(N)N1CCCC(C[C@@H](NS(=O)(=O)Cc2ccccc2C(=O)O)C(=O)NCC(=O)N[C@H]2CCCN(C(=N)N)C2O)C1` (stereo in doubt), the IC50 on Coagulation factor X [1] is 4.2 nM; against Plasminogen, greater than 2500 nM; against Prothrombin it was 352 nM; against Serine protease 1, 33 nM.
The matching figures for `N=C(N)N1CCCC(C[C@@H](NS(=O)(=O)Cc2ccccc2C(=O)O)C(=O)NCC(=O)N[C@H]2CCCN(C(=N)N)C2O)C1` (single isomer, unassigned): 2.1 nM, 2500 nM, greater than 2500 nM and 240 nM.
Turning to `N=C(N)N1CCC(C[C@@H](NS(=O)(=O)Cc2ccccc2-n2cnnn2)C(=O)NCC(=O)N[C@H]2CCCN(C(=N)N)C2O)CC1` (some centres undefined), the IC50 against Coagulation factor X [1] is 2.6 nM; against Plasminogen it was 872 nM; in assay [2], 69 nM; on Prothrombin it was greater than 2500 nM; at Serine protease 1 it was 537 nM. The inhibition constant (Ki) at Coagulation factor X [5] turned out to be 23 nM. The Ratio in assay [3] was found to be 3.
`N=C(N)N1CCCC(C[C@@H](NS(=O)(=O)Cc2ccccc2)C(=O)NCC(=O)N[C@H]2CCCN(C(=N)N)C2O)C1` (single isomer, unassigned) [listing 1 of 2 here]: the half-maximal inhibitory concentration (IC50) is 1.2 nM against Coagulation factor X [1]; 919 nM on Plasminogen; 4.2 nM in [2]; greater than 2500 nM against Prothrombin; 120 nM against Serine protease 1.
With `N=C(N)N1CCCC(C[C@@H](NS(=O)(=O)Cc2ccccc2)C(=O)NCC(=O)N[C@H]2CCCN(C(=N)N)C2O)C1` (single isomer, unassigned) [listing 2 of 2 here], the Ratio in assay [3] stood at 2.
On to `N=C(N)NCCC[C@@H](NC(=O)OCc1ccccc1)C(=O)NCC(=O)N[C@H]1CCCN(C(=N)N)C1O` (single isomer, unassigned) [listing 2 of 2 here], for which the half-inhibitory concentration (IC50) against Coagulation factor X [1] was 35 nM; in assay [2] it was 7.9 nM.
As to `N=C(N)N1CCC(C[C@@H](NS(=O)(=O)Cc2cccc(C(=O)O)c2)C(=O)NCC(=O)N[C@H]2CCCN(C(=N)N)C2O)CC1` (some centres undefined), the IC50 was 4.3 nM against Coagulation factor X [1]; 231 nM at Plasminogen; 14 nM in [2]; greater than 2500 nM at Prothrombin; 211 nM at Serine protease 1. Besides, on Coagulation factor X [5], the affinity, expressed as Ki, was 16 nM. Moreover, the Ratio in assay [3] was determined as 0.9.
On to `COC(=O)c1ccccc1CS(=O)(=O)N[C@H](CC1CCCN(C(=N)N)C1)C(=O)NCC(=O)N[C@H]1CCCN(C(=N)N)C1O` (stereo in doubt; form 1), for which the half-maximal inhibitory concentration (IC50) against Coagulation factor X [1] was 1.37 nM; on Plasminogen, 1950 nM; against Prothrombin, 1100 nM; at Serine protease 1 it was 15 nM.
Take `COC(=O)N[C@H](CC1CCN(C(=N)N)CC1)C(=O)NCC(=O)N[C@H]1CCCN(C(=N)N)C1O` (some centres undefined): the Ki on Coagulation factor X [4] amounted to 23 nM. The values for the IC50 at Plasminogen, on Prothrombin and against Serine protease 1 were greater than 2500 nM, greater than 2500 nM and 412 nM, respectively.
Turning to `N=C(N)N1CCC(C[C@@H](NS(=O)(=O)Cc2ccccc2C(=O)O)C(=O)NCC(=O)N[C@H]2CCCN(C(=N)N)C2O)CC1` (some centres undefined), the IC50 is 5.3 nM on Coagulation factor X [6]; 5.7 nM against Coagulation factor X [1]; 2500 nM on Plasminogen; 12 nM in [2]; greater than 2500 nM against Prothrombin; 447 nM against Serine protease 1. Also, in [3], the Ratio came out at 2.3.
As for `N=C(N)N1CCC(C[C@@H](NS(=O)(=O)Cc2ccccc2)C(=O)NCC(=O)N[C@H]2CCCN(C(=N)N)C2O)CC1` (some centres undefined), the IC50 against Coagulation factor X [1] is 0.83 nM; against Plasminogen, 869 nM; in assay [2], 3.1 nM; at Prothrombin, greater than 2500 nM; at Serine protease 1, 169 nM. Moreover, the Ratio in assay [3] is 3.7.
Take `N=C(N)N1CCCC(C[C@@H](NS(=O)(=O)Cc2ccccc2)C(=O)NCC(=O)N[C@H]2CCCN(C(=N)N)C2O)C1` (stereo in doubt) [listing 1 of 2 here]: the IC50 at Coagulation factor X [1] was 0.92 nM; at Plasminogen, 726 nM; in assay [2], 3.3 nM; at Prothrombin it was greater than 2500 nM; against Serine protease 1, 31 nM.
For the compound `N=C(N)NCCC[C@@H](NS(=O)(=O)Cc1ccccc1)C(=O)NCC(=O)N[C@H]1CCCN(C(=N)N)C1O` (some centres undefined), the concentration for half-maximal inhibition (IC50) against Coagulation factor X [1] was 0.9 nM; against Plasminogen, 1190 nM; on Prothrombin, greater than 2500 nM; on Serine protease 1, 75 nM.
As for `N=C(N)N1CCCC(C[C@@H](NS(=O)(=O)Cc2ccccc2)C(=O)NCC(=O)N[C@H]2CCCN(C(=N)N)C2O)C1` (stereo in doubt) [listing 2 of 2 here], in assay [3], the Ratio is 3.6.
As to `N=C(N)NCCC[C@@H](NC(=O)OCc1ccccc1)C(=O)NCC(=O)N[C@H]1CCCN(C(=N)N)C1O` (stereo in doubt; 1), the IC50 on Coagulation factor X [1] is 34.9 nM; on Plasminogen it was greater than 2500 nM; on Prothrombin, greater than 2500 nM; against Serine protease 1, 115 nM.

The record behind these values is ChEMBL document CHEMBL1133331, “Guanylpiperidine peptidomimetics: potent and selective bis-cation inhibitors of factor Xa” (Bioorg Med Chem Lett, 2000).
